Data published in publication PMC5384256 (Bioconjugate chemistry, 2015).
Values joined by “and” are separate entries in the source; they are usually repeats but may differ in a detail not shown here. Identical values can stand only once. One block for each molecule: values may come before it. Where no end group is shown, it is not given here. Cy5.5 = Cy5.5 fluorophore

How the values were obtained:
[1] = tested on: p-AKT; test: Western blot p-AKT, SKBR3 cells; format: cell-based, Human; conditions: 48 h
Method in brief: (§1)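 SKBR3 cells (McCoy's) in 6-well plates at ~60% confluence got unlabeled test peptide at 5 or 100 μM. A tyrosine kinase inhibitor positive control was used at 1–1000 nM, alongside 1% DMSO and untreated controls. Cells were harvested at 48 h for Western blot. Antibodies covered total HER2, AKT and ERK1/2, phospho-HER2 (Tyr1248), phospho-AKT (pS473), phospho-ERK1/2 and tubulin.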

[2] = tested on: p-HER2; test: Western blot p-HER2, SKBR3 cells; format: cell-based, Human; conditions: 48 h
Method in brief: as §1

[3] = tested on: p-ERK; test: Western blot p-ERK, SKBR3 cells; format: cell-based, Human; conditions: 48 h
Method in brief: as §1

[4] = tested on: Flo1-HER2 cells; test: Confocal microscopy of FITC-labeled lead peptides with Flo1-HER2 cells; format: cell-based; conditions: 10 μM, 4 °C, 1 h, quadruplicate, data log base 2
Method in brief: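 Flo1-HER2 cells (DMEM + G418) and Q-hTERT control cells (Keratinocyte-SFM), ~7500 cells on coverslips, were grown to ~70% confluence and washed with cold PBS. They got 10 μM FITC-labeled peptide for 1 h at 4 °C, were washed 3×, fixed in ice-cold 4% PFA for 10 min and mounted with DAPI. Confocal imaging used a 63× oil objective, in quadruplicate.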

[5] = tested on: HER2 on HT29 cells; test: Apparent association time constant by flow cytometry; format: binding, Human; conditions: 5 μM KSP*-Cy5.5, 4 °C, 0-60 min, from k = 0.14 min^−1
[6] = tested on: HER2 on HT29 cells; test: Co-localization of peptide and anti-HER2 antibody binding, HT29 cells; format: cell-based, Human; conditions: KSP*-Cy5.5 5 μM, 1 h, 4 °C, then anti-HER2 and AF488 secondary
Method in brief: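 HT29 cells got 5 μM Cy5.5-labeled test peptide first (1 h, 4 °C), at under 10 μM to limit interference with antibody binding. Cells were washed, fixed in 4% PFA for 5 min, then stained with primary anti-HER2 and AF488 secondary. Co-localization was scored as Pearson's correlation coefficient.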

[7] = tested on: HER2 on HT29 cells; test: Confocal fluorescence microscopy, HT29 cells; format: cell-based, Human; conditions: peptides 5 μM, 30 min, 4 °C
Method in brief: (§2)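 Cells were cultured at 37 °C, 5% CO2 with 10% FBS and 1% pen/strep: HT29 in McCoy's, SW480 in DMEM. After a PBS wash, cells got 5 μM Cy5.5-labeled test or control peptide for 30 min at 4 °C, were washed 3×, fixed in ice-cold 4% PFA for 10 min and mounted with DAPI. Imaging used Cy5.5 and DAPI filters. Intensities were quantified from 3 independent images.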

[8] = tested on: HER2 on HT29 cells; test: siRNA knockdown of HER2, HT29 cells; format: cell-based, Human; conditions: HT29 siCL vs siHER2; confocal; average of 3 images
Method in brief: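 HT29 cells were seeded at 30% confluence in McCoy's 5A with 10% FBS and no antibiotics. Next day they were transfected with HER2-targeting siRNA or a nontargeting pool, and knockdown was confirmed by Western blot. Cy5.5-labeled test peptide and AF488 anti-HER2 binding were imaged confocally, with intensities quantified from 3 independent images.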

[9] = tested on: HER2 overexpressed by human proximal colonic neoplasia; test: Peptide immunofluorescence on FFPE human proximal colon specimens; conditions: KSP*-Cy5.5 5 μM, 10 min, RT
Method in brief: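 FFPE 5-μm sections were deparaffinized, then antigen-retrieved in 10 mM sodium citrate, 0.05% Tween, pH 6.0, at boiling then sub-boiling for 15 min. They were blocked with protein serum for 15 min at RT and stained with 5 μM Cy5.5-labeled test peptide for 10 min at RT. After PBS washes, anti-HER2 was applied overnight at 4 °C. Mean intensity was read from three 20×20 μm² epithelial boxes per image, avoiding saturated regions. Analysis used log2 transform if needed, one-way ANOVA with Tukey comparisons, and Pearson's coefficient for co-localization.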

[10] = tested on: HER2 in colonic adenomas of CPC;Apc mice; test: In vivo NIR endoscopic imaging of mouse colonic dysplasia, topical peptide; conditions: topical 100 μM, 1.5 mL
Method in brief: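 Cy5.5-labeled peptides, 100 μM in 1.5 mL, were delivered into the colon through the endoscope instrument channel and left 5 min. The colon was rinsed 3× with tap water before NIR imaging with a small animal endoscope. Imaging was repeated 2–3 days later with the control peptide. Target-to-background ratios came from mean ROI intensities.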

[11] = tested on: HER2 overexpressed by mouse colonic dysplasia; test: Peptide immunofluorescence on mouse colonic adenoma sections; conditions: 2 μM, 10 min, RT, confocal
Method in brief: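 Serial 5-μm sections of formalin-fixed mouse colonic adenoma were incubated with 2 μM Cy5.5-labeled test or control peptide for 10 min at RT. Sections were washed 3× with PBS and mounted with DAPI for confocal imaging. Adjacent sections were H&E stained.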

[12] = tested on: HER2 in colonic adenomas of CPC;Apc mice; test: In vivo NIR endoscopic imaging of mouse colonic dysplasia, systemic peptide; conditions: n = 4, i.v. tail vein, 200 μL of 300 μM
Method in brief: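 Isoflurane-anaesthetized CPC;Apc mice received 200 μL of 300 μM Cy5.5-labeled test peptide via tail vein. NIR endoscopy was done before injection for baseline, then after injection until maximum signal. The adenoma-to-normal intensity ratio came from regions of interest at each time point.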

[13] = tested on: HER2 on SW480 cells; test: Confocal fluorescence microscopy, SW480 cells; format: cell-based, Human; conditions: peptides 5 μM, 30 min, 4 °C
Method in brief: as §2

[14] = tested on: dysplastic polyps; conditions: FITC-labeled, topical application, patients; cited from earlier work
[15] = target: Human epidermal growth factor receptor 2 (HER2), endogenous on human cells and tissue (human, UniProt P04626 23-1255); test: flow cytometry on cells
[16] = lapatinib 1, 25, 100, 1000 nM, concentration dependent
[17] = human proximal colon FFPE, n = 30, mean ± sem

Molecule: CS(=O)(=O)CCNCc1ccc(-c2ccc3ncnc(Nc4ccc(OCc5cccc(F)c5)c(Cl)c4)c3c2)o1 [lapatinib, reference compound]
- Expression of p-AKT [1, 16]: reduced expression
- Expression of p-HER2 [2, 16]: reduced expression
- Expression of p-ERK [3, 16]: reduced expression

Molecule: KSPNPRF
- Mean fluorescence intensity (rank among top 5 peptides) [4]: highest mean fluorescence intensity

- Time of peak T/B ratio (mean intensity) [12]: 100 min
Molecule: KSPNPRF [KSP*-Cy5.5]
- Apparent association time constant, as time [5]: 7.1 min and 7.14 min
- Co-localization with anti-HER2-AF488, Pearson's coefficient [6]: 0.74
- Binding to cell surface [7]: binds to the surface
- Binding to siCL treated control cells compared to siHER2 knockdown cells [8]: significantly greater
- Co-localization with anti-HER2-AF488, Pearson's correlation coefficient ([9]; human colonic dysplasia, then anti-HER2): 0.50
- Mean fluorescence intensity, hyperplastic polyps ([9]; human proximal colon FFPE, n = 12, mean ± sem): 0.12 ± 0.08
- Mean fluorescence intensity, sessile serrated adenomas ([9]; human proximal colon FFPE, n = 13, mean ± sem): 6.07 ± 0.73
- Mean fluorescence intensity, normal [9, 17]: 2.72 ± 0.31
- Mean fluorescence intensity, sporadic adenomas [9, 17]: 11.9 ± 0.61
- NIR fluorescence at flat adenoma [10]: increased intensity with visible crypt-like structures
- NIR fluorescence at polypoid adenoma [10]: increased intensity
- Staining of normal colon [11]: Minimal staining
- Binding to cell surface [13]: binds to the surface

Molecule: KSPNPRF [KSP*]
- Apparent association time constant, as time [5]: 7.1 min
- Phosphorylation of AKT (p-AKT) ([1]; KSP* 5 and 100 μM, pS473): no change
- Phosphorylation of HER2 (p-HER2) ([2]; KSP* 5 and 100 μM, Tyr1248): no change
- Phosphorylation of ERK (p-ERK) ([3]; KSP* 5 and 100 μM): no change

Molecule: PPSNFKR [PPS*-Cy5.5]
- Binding to cell surface [7]: minimal binding
- NIR fluorescence at flat adenoma [10]: minimal signal
- NIR fluorescence at polypoid adenoma [10]: minimal signal
- Staining of normal colon [11]: Minimal staining
- Binding to cell surface [13]: minimal binding

Molecule: VRPMPLQ
- Binding in vivo on dysplastic polyps [14]: specific binding was validated

- Kd [15]: 21 nM
B1: KSP*-Cy5.5 (KSPNPRF peptide labeled with Cy5.5 via a GGGSK linker) (peptide)
peptide: KSPNPRFGGGSK(Cy5.5)-NH2
